Holding throughout (assay type): functional
Holding throughout (parameters): scale not given: the % may be the effect or the level left

In experiment [1] the test system is Mycobacterium tuberculosis. Nature of the experiment: Antimycobacterial activity against Mycobacterium tuberculosis H37Rv assessed as reduction in relative light units at 10 ug/ml after 72 hrs by LRP assay. In a few lines:
(§1)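 Luciferase reporter phage assay on M. tuberculosis (H37Rv, or clinical isolates resistant to S, H, R and E). Each sample had two drug-free controls and four drug concentrations, incubated 72 h at 37 °C. High-titer phAE129 phage plus 0.1 M CaCl₂ was added, then 4 h at 37 °C. Equal volume D-luciferin (0.3 mM, pH 4.5 citrate) was added; RLU integrated 10 s, duplicate mean; % RLU reduction vs control.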

Experiment [2] concerns Mycobacterium tuberculosis. The experiment in a line: Antimycobacterial activity against Mycobacterium tuberculosis H37Rv assessed as reduction in relative light units at 5 ug/ml after 72 hrs by LRP assay. The method in brief:
as §1

Experiment [3] has as its system Mycobacterium tuberculosis. Nature of the experiment: Antimycobacterial activity against Mycobacterium tuberculosis H37Rv assessed as reduction in relative light units at 0.05 ug/ml after 72 hrs by LRP assay. The method in brief: as §1
The test system of experiment [4] is Mycobacterium tuberculosis. Nature of the experiment: Antimycobacterial activity against Mycobacterium tuberculosis H37Rv assessed as reduction in relative light units at 0.5 ug/ml after 72 hrs by LRP assay. The method in brief: as §1

We go through eleven compounds from ChEMBL document CHEMBL1154054, “Novel 4-(morpholin-4-yl)-N'-(arylidene)benzohydrazides: synthesis, antimycobacterial activity and QSAR investigations” (Eur J Med Chem, 2009).

For `Cc1ccc(/C=N/NC(=O)c2ccc(N3CCOCC3)cc2)cc1`, the Activity in experiment [1] was 98.18%; in experiment [2], 97.75%; in experiment [3], 24.19%; in experiment [4] it was 97.29%.

In the case of `COc1cc(/C=N/NC(=O)c2ccc(N3CCOCC3)cc2)cc(OC)c1OC`, the Activity was 97.77% in experiment [1], 97.59% in experiment [2], 49.68% in experiment [3] and 96.51% in experiment [4].

Consider `O=C(N/N=C1\C=CCO1)c1ccc(N2CCOCC2)cc1`, for which the Activity in experiment [1] is listed as 97.55%; in experiment [2], 98.41%; in experiment [3], 15.04%; in experiment [4], 96.9%.

As for `O=C(N/N=C/c1ccc(F)cc1)c1ccc(N2CCOCC2)cc1`, the Activity in experiment [1] came out at 99.09%; in experiment [2], 98.98%; in experiment [3], 96.78%; in experiment [4], 98.22%.

For `O=C(N/N=C/c1ccc(O)cc1)c1ccc(N2CCOCC2)cc1`, the Activity was found to be 97.24% in experiment [1], 97.53% in experiment [2], 51.79% in experiment [3] and 77.81% in experiment [4].

For `COc1ccc(/C=N/NC(=O)c2ccc(N3CCOCC3)cc2)cc1`, the Activity in experiment [1] came to 97.18%; in experiment [2] it was 98.1%; in experiment [3], 30.04%; in experiment [4], 96.24%.

As for `O=C(N/N=C/c1cccc([N+](=O)[O-])c1)c1ccc(N2CCOCC2)cc1`, the Activity in experiment [1] turned out to be 98.4%; in experiment [2] it was 98.4%; in experiment [3], 9.118%; in experiment [4] it was 98.04%.

Consider `O=C(N/N=C/c1ccc(Cl)cc1)c1ccc(N2CCOCC2)cc1`, for which the Activity amounted to 99.26% in experiment [1], 98.38% in experiment [2], 78.09% in experiment [3] and 98.02% in experiment [4].

For the compound `O=C(N/N=C\C=C\c1ccccc1)c1ccc(N2CCOCC2)cc1`, the Activity in experiment [1] stood at 97.32%; in experiment [2], 97.82%; in experiment [3] it was 63.16%; in experiment [4], 98.96%.

For `CN(C)c1ccc(/C=N/NC(=O)c2ccc(N3CCOCC3)cc2)cc1`, the Activity was determined as 98.82% in experiment [1], 98.49% in experiment [2], 20.85% in experiment [3] and 98.09% in experiment [4].

As to `NNC(=O)c1ccncc1` [ISONIAZID], the Activity was 98.99% in experiment [1], 99.01% in experiment [2], 96% in experiment [3] and 98.42% in experiment [4].
